According to ChEMBL document CHEMBL1949585, “Design, synthesis and evaluation of telomerase inhibitory, hTERT repressing, and anti-proliferation activities of symmetrical 1,8-disubstituted amidoanthraquinones” (Eur J Med Chem, 2012):

Tests used:
Format in all cases: functional
K562 = test: Cytotoxicity against human K562 cells assessed as cell growth at 10 uM relative to control; conditions: read-out: Activity
Outline: (§1)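 Single-concentration screen in the NCI 60 human tumour cell line panel covering nine cancer types. Values are the mean growth percentage of compound-treated cells, with untreated control cells set as 100%.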

RPMI-8226 [1] = test: Cytotoxicity against human RPMI8226 cells assessed as cell growth at 10 uM relative to control; conditions: read-out: Activity; outline: as §1
SR = test: Cytotoxicity against human SR cells assessed as cell growth at 10 uM relative to control; conditions: read-out: Activity
Outline: (§2)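 Run in the NCI 60-cell human tumour panel. Cells were exposed to 10 µM compound, and growth was given as a percentage of untreated control cells set to 100%.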

EKVX = test: Cytotoxicity against human EKVX cells assessed as cell growth at 10 uM relative to control; conditions: read-out: Activity; outline: as §1
HOP-62 = test: Cytotoxicity against human HOP62 cells assessed as cell growth at 10 uM relative to control; conditions: read-out: Activity; outline: as §1
HOP-92 = test: Cytotoxicity against human HOP92 cells assessed as cell growth at 10 uM relative to control; conditions: read-out: Activity; outline: as §1
NCI-H226 = test: Cytotoxicity against human NCI-H226 cells assessed as cell growth at 10 uM relative to control; conditions: read-out: Activity; outline: as §1
NCI-H460 = test: Cytotoxicity against human NCI-H460 cells assessed as cell growth at 10 uM relative to control; conditions: read-out: Activity; outline: as §1
HCT-15 = test: Cytotoxicity against human HCT15 cells assessed as cell growth at 10 uM relative to control; conditions: read-out: Activity; outline: as §1
HT-29 = test: Cytotoxicity against human HT-29 cells assessed as cell growth at 10 uM relative to control; conditions: read-out: Activity; outline: as §1
KM12 = test: Cytotoxicity against human KM12 cells assessed as cell growth at 10 uM relative to control; conditions: read-out: Activity; outline: as §1
MDA-MB-435 = test: Cytotoxicity against human MDA-MB-435 cells assessed as cell growth at 10 uM relative to control; conditions: read-out: Activity; outline: as §1
MDA-MB-468 = test: Cytotoxicity against human MDA-MB-468 cells assessed as cell growth at 10 uM relative to control; conditions: read-out: Activity; outline: as §1
T47D = test: Cytotoxicity against human T47D cells assessed as cell growth at 10 uM relative to control; conditions: read-out: Activity; outline: as §2
OVCAR-8 = test: Cytotoxicity against human OVCAR8 cells assessed as cell growth at 10 uM relative to control; conditions: read-out: Activity; outline: as §1
A498 = test: Cytotoxicity against human A498 cells assessed as cell growth at 10 uM relative to control; conditions: read-out: Activity; outline: as §1
SN12C = test: Cytotoxicity against human SN12C cells assessed as cell growth at 10 uM relative to control; conditions: read-out: Activity; outline: as §1
M14 = test: Cytotoxicity against human M14 cells assessed as cell growth at 10 uM relative to control; conditions: read-out: Activity; outline: as §1
PC-3 = test: Cytotoxicity against human PC3 cells assessed as cell growth at 10 uM relative to control; conditions: read-out: Activity; outline: as §1
SF-539 = test: Cytotoxicity against human SF539 cells assessed as cell growth at 10 uM relative to control; conditions: read-out: Activity; outline: as §1
U-251 = test: Cytotoxicity against human U251 cells assessed as cell growth at 10 uM relative to control; conditions: read-out: Activity; outline: as §2
RPMI-8226 [2] = test: Growth inhibition of human RPMI8226 cells at 10 uM relative to control; conditions: read-out: GI; outline: as §2

Row | Structure (SMILES) | growth at 10 µM (K562) | growth at 10 µM (RPMI-8226 [1]) | growth at 10 µM (EKVX) | growth at 10 µM (HOP-62) | growth at 10 µM (HOP-92) | growth at 10 µM (NCI-H226) | growth at 10 µM (NCI-H460) | growth at 10 µM (HCT-15) | growth at 10 µM (HT-29) | growth at 10 µM (KM12) | growth at 10 µM (MDA-MB-435) | growth at 10 µM (MDA-MB-468) | growth at 10 µM (T47D) | growth at 10 µM (OVCAR-8) | growth at 10 µM (A498) | growth at 10 µM (SN12C) | growth at 10 µM (M14) | growth at 10 µM (PC-3) | growth at 10 µM (SF-539) | growth at 10 µM (U-251) | other results
1 | CCN(CC)CC(=O)Nc1cccc2c1C(=O)c1c(NC(=O)CN(CC)CC)cccc1C2=O | 106% | 68.5% | 104% | 88.3% | 93.5% | 85.5% | 97.2% | 93.4% | 101% | 119% | 103% | 86.6% | 84.8% | 91.2% | 93.3% | 92.1% | 98.6% | 89.1% | 91.7% | 100% | growth at 10 µM (SR): 88.5%
2 | COC(=O)CNCC(=O)Nc1cccc2c1C(=O)c1c(NC(=O)CNCC(=O)OC)cccc1C2=O | 97.1% | 37.4% | 104% | 108% | 75.8% | 84.6% | 95.1% | 94.3% | 96.3% | 107% | 102% | 83.8% | 83.8% | 96.3% | 85.2% | 90.4% | 113% | 76.6% | 91.9% | 93.7% | inhibition of growth at 10 µM (RPMI-8226 [2]): 31.4%
